The source of these data is ChEMBL document CHEMBL4145462, “Nitrogen-containing ecdysteroid derivatives vs. multi-drug resistance in cancer: Preparation and antitumor activity of oximes, oxime ethers and a lactam” (Eur J Med Chem, 2018).

Broadly, the IC50 is the concentration at which inhibition is half-maximal. Higher therefore signals a need for much substance. In general, inhibition refers to the drop in the measured response relative to a control, in per cent.

One data set concerns HeLa. Nature of the data set: Antiproliferative activity against human HeLa cells after 72 hrs by MTT assay. It is filed as functional, cell-based.
Details: not given
In a few lines: (§1)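 Cells grown in MEM with 10% FCS, 1% non-essential amino acids and 1% penicillin-streptomycin. Seeded at 5000 cells/well, exposed to 0.1–30.0 µM compound for 72 h. MTT (5 mg/ml solution) was then added for 4 h, formazan dissolved in DMSO, and absorbance read at 545 nm. Cisplatin served as positive control. IC50 came from sigmoidal dose–response fits (log inhibitor vs normalized response, variable slope).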
(In general: Tetrazolium assays rely on reduction of a dye to a coloured formazan, in cell work by metabolically active cells.)
Compound `CO/N=C1/C=C2C3=CC[C@H]([C@@]4(C)OC(C)(C)O[C@@H]4CCC(C)(C)O)[C@@]3(C)CC[C@@H]2[C@@]2(C)C[C@@H]3OC(C)(C)O[C@@H]3C[C@@H]12` displayed an IC50 of 15.4 µM.

The test system of a further data set is SiHa. Nature of the data set: Antiproliferative activity against human SiHa cells after 72 hrs by MTT assay. It is filed as functional, cell-based.
Details: not given
In a few lines:
as §1
In turn, `CO/N=C1/C=C2C3=CC[C@H]([C@@]4(C)OC(C)(C)O[C@@H]4CCC(C)(C)O)[C@@]3(C)CC[C@@H]2[C@@]2(C)C[C@@H]3OC(C)(C)O[C@@H]3C[C@@H]12` had an IC50 of over 30 µM.

In a further data set the test system is MDA-MB-231. Put plainly: Antiproliferative activity against human MDA-MB-231 cells after 72 hrs by MTT assay. It is filed as functional, cell-based. The settings on record: MDA-MB-231, 72 h. In a few lines: as §1
`CO/N=C1/C=C2C3=CC[C@H]([C@@]4(C)OC(C)(C)O[C@@H]4CCC(C)(C)O)[C@@]3(C)CC[C@@H]2[C@@]2(C)C[C@@H]3OC(C)(C)O[C@@H]3C[C@@H]12` registered an IC50 of 26 µM.

The subject of the next data set is MCF7. Put plainly: Antiproliferative activity against human MCF7 cells after 72 hrs by MTT assay. It is filed as functional, cell-based. Particulars: MCF7, 72 h. A digest of the protocol: as §1
`CO/N=C1/C=C2C3=CC[C@H]([C@@]4(C)OC(C)(C)O[C@@H]4CCC(C)(C)O)[C@@]3(C)CC[C@@H]2[C@@]2(C)C[C@@H]3OC(C)(C)O[C@@H]3C[C@@H]12` yielded an IC50 of 18 µM.

Tested on in the next data set: not listed separately
Put plainly: Cytotoxicity against mouse L5178 cells expressing human ABCB1 after 48 hrs by MTT assay. It is filed as functional, cell-based. The settings on record: L5178, 48 h. In a few lines:
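Parental mouse lymphoma L5178 and the MDR line made by pHa MDR1/A retrovirus transfection, selected with 60 µg/L colchicine. Grown in McCoy's 5A with horse serum at 37°C, 5% CO2. 5 x 10^4 cells/well, serial compound dilutions, 48 h. MTT added to 0.5 mg/mL final for 4 h, then 10% SDS in 0.01 M HCl overnight, OD read at 540 and 630 nm. IC50 taken as median cytotoxic activity (Dm) from control lanes of checkerboard plates, n=2.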
As to `CO/N=C1/C=C2C3=CC[C@H]([C@@]4(C)OC(C)(C)O[C@@H]4CCC(C)(C)O)[C@@]3(C)CC[C@@H]2[C@@]2(C)C[C@@H]3OC(C)(C)O[C@@H]3C[C@@H]12`, the IC50 came out at 53.1 µM.

The target in a further data set is ABCB1 (P-glycoprotein) (Homo sapiens, UniProt P08183). Nature of the data set: Inhibition of human ABCB1 expressed in mouse L5178 cells assessed as increase in rhodamine-123 accumulation at 20 uM after 10 mins by flow cytometric analysis relative to control. Particulars: mouse L5178 cells expressing human ABCB1, probe rhodamine-123. It is filed as cell-based. A digest of the protocol: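 Cells at 2 × 10^6/mL were preincubated 10 min with compound. Rhodamine 123 then added to 5.2 µM final, 20 min at 37 °C. Cells washed twice in PBS, resuspended and read by flow cytometry. Percent inhibition was scaled between MDR-cell accumulation (0%) and parental L5178 accumulation (100%). Controls: 100 nM tariquidar (positive) and 2% DMSO (negative).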
Sequence of ABCB1 (P-glycoprotein) (P08183 whole entry): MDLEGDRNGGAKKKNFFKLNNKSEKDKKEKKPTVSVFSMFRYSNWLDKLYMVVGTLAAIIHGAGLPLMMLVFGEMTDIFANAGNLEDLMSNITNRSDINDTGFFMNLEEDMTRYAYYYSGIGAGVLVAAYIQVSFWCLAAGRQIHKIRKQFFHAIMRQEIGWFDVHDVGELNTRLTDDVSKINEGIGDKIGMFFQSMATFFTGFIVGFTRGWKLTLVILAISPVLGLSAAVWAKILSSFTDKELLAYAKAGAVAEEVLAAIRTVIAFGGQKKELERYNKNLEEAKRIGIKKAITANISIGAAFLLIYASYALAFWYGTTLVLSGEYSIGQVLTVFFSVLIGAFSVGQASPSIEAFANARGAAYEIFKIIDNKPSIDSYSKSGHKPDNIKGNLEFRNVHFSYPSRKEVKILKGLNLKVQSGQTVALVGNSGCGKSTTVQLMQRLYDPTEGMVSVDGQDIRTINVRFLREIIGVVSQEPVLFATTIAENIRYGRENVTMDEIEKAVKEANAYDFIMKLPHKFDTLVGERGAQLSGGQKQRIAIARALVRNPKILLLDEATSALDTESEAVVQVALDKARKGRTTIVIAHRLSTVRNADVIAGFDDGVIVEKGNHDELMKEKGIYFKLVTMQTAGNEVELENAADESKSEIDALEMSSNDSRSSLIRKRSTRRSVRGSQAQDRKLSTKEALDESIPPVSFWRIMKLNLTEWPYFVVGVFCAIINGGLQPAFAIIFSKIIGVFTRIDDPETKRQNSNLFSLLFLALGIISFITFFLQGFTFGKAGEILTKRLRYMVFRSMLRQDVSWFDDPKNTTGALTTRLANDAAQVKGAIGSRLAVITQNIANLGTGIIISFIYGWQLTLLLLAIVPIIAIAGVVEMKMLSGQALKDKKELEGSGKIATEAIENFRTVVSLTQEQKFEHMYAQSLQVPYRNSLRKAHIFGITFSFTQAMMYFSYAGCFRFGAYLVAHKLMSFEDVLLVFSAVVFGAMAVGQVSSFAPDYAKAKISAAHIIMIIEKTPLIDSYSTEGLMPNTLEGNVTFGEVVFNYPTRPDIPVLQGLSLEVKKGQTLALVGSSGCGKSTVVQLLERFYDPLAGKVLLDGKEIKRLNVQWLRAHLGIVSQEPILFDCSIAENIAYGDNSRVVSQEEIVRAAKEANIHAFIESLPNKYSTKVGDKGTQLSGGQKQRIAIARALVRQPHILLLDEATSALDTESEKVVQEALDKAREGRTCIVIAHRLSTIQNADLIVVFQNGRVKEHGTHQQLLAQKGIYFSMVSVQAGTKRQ
On the technique in general: Flow cytometry measures light scatter and fluorescence of single cells or particles in a stream.
For `CO/N=C1/C=C2C3=CC[C@H]([C@@]4(C)OC(C)(C)O[C@@H]4CCC(C)(C)O)[C@@]3(C)CC[C@@H]2[C@@]2(C)C[C@@H]3OC(C)(C)O[C@@H]3C[C@@H]12`, the inhibition at 10 min, 20 µM stood at 106%.

Tested on in the next data set: not listed separately
Nature of the data set: Synergistic cytotoxicity against mouse L5178 cells assessed as combination index at ED50 using 150:1 test compound to doxorubicin ratio after 48 hrs by MTT-based checkerboard microplate method. It is filed as functional.
Details: not given
In a few lines:
(§2)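 Checkerboard microplate combinations of compound with doxorubicin at constant molar ratios. 5 × 10^4 cells/well in McCoy's 5A, 48 h at 37°C, 5% CO2. MTT added to 0.5 mg/mL final for 4 h, SDS/HCl overnight, OD read at 540 and 630 nm. Combination indices derived per ratio for 50%, 75% and 90% growth inhibition by median-effect analysis.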
Consider `CO/N=C1/C=C2C3=CC[C@H]([C@@]4(C)OC(C)(C)O[C@@H]4CCC(C)(C)O)[C@@]3(C)CC[C@@H]2[C@@]2(C)C[C@@H]3OC(C)(C)O[C@@H]3C[C@@H]12`, for which the CI was 0.18.

Tested on in a further data set: not listed separately
Nature of the data set: Synergistic cytotoxicity against mouse L5178 cells expressing human ABCB1 assessed as combination index at ED50 using 15:1 test compound to doxorubicin ratio after 48 hrs by MTT-based checkerboard microplate method. It is filed as functional.
Details: not given
In a few lines:
as §2
For `CO/N=C1/C=C2C3=CC[C@H]([C@@]4(C)OC(C)(C)O[C@@H]4CCC(C)(C)O)[C@@]3(C)CC[C@@H]2[C@@]2(C)C[C@@H]3OC(C)(C)O[C@@H]3C[C@@H]12`, the CI turned out to be 0.75.

Tested on in the next data set: not listed separately
Nature of the data set: Synergistic cytotoxicity against mouse L5178 cells assessed as combination index at ED90 using 150:1 test compound to doxorubicin ratio after 48 hrs by MTT-based checkerboard microplate method. It is filed as functional.
Details: not given
A digest of the protocol:
as §2
In the case of `CO/N=C1/C=C2C3=CC[C@H]([C@@]4(C)OC(C)(C)O[C@@H]4CCC(C)(C)O)[C@@]3(C)CC[C@@H]2[C@@]2(C)C[C@@H]3OC(C)(C)O[C@@H]3C[C@@H]12`, the CI was found to be 0.64.

Tested on in the next data set: not listed separately
Put plainly: Synergistic cytotoxicity against mouse L5178 cells expressing human ABCB1 assessed as combination index at ED75 using 15:1 test compound to doxorubicin ratio after 48 hrs by MTT-based checkerboard microplate method. It is filed as functional.
Details: not given
In a few lines: as §2
As to `CO/N=C1/C=C2C3=CC[C@H]([C@@]4(C)OC(C)(C)O[C@@H]4CCC(C)(C)O)[C@@]3(C)CC[C@@H]2[C@@]2(C)C[C@@H]3OC(C)(C)O[C@@H]3C[C@@H]12`, the CI was found to be 0.17.

Tested on in a further data set: not listed separately
Nature of the data set: Synergistic cytotoxicity against mouse L5178 cells expressing human ABCB1 assessed as combination index at ED50 using 30:1 test compound to doxorubicin ratio after 48 hrs by MTT-based checkerboard microplate method.
Details: not given
It is filed as functional. In a few lines:
as §2
Regarding `CO/N=C1/C=C2C3=CC[C@H]([C@@]4(C)OC(C)(C)O[C@@H]4CCC(C)(C)O)[C@@]3(C)CC[C@@H]2[C@@]2(C)C[C@@H]3OC(C)(C)O[C@@H]3C[C@@H]12`, the CI is 0.21.

Tested on in a further data set: not listed separately
Nature of the data set: Synergistic cytotoxicity against mouse L5178 cells expressing human ABCB1 assessed as combination index at ED90 using 30:1 test compound to doxorubicin ratio after 48 hrs by MTT-based checkerboard microplate method. It is filed as functional.
Details: not given
A digest of the protocol: as §2
As for `CO/N=C1/C=C2C3=CC[C@H]([C@@]4(C)OC(C)(C)O[C@@H]4CCC(C)(C)O)[C@@]3(C)CC[C@@H]2[C@@]2(C)C[C@@H]3OC(C)(C)O[C@@H]3C[C@@H]12`, the CI is listed as 0.24.

Tested on in a further data set: not listed separately
Nature of the data set: Synergistic cytotoxicity against mouse L5178 cells expressing human ABCB1 assessed as combination index at ED50 using 7.5:1 test compound to doxorubicin ratio after 48 hrs by MTT-based checkerboard microplate method. It is filed as functional.
Details: not given
A digest of the protocol:
as §2
In the case of `CO/N=C1/C=C2C3=CC[C@H]([C@@]4(C)OC(C)(C)O[C@@H]4CCC(C)(C)O)[C@@]3(C)CC[C@@H]2[C@@]2(C)C[C@@H]3OC(C)(C)O[C@@H]3C[C@@H]12`, the CI is recorded as 0.17.

Tested on in a further data set: not listed separately
Put plainly: Synergistic cytotoxicity against mouse L5178 cells expressing human ABCB1 assessed as combination index at ED75 using 7.5:1 test compound to doxorubicin ratio after 48 hrs by MTT-based checkerboard microplate method. It is filed as functional.
Details: not given
In a few lines: as §2
As to `CO/N=C1/C=C2C3=CC[C@H]([C@@]4(C)OC(C)(C)O[C@@H]4CCC(C)(C)O)[C@@]3(C)CC[C@@H]2[C@@]2(C)C[C@@H]3OC(C)(C)O[C@@H]3C[C@@H]12`, the CI was determined as 0.16.
